Laboratory results published in ChEMBL document CHEMBL4043092, “Neuroprotective and Antineuroinflammatory Effects of Hydroxyl-Functionalized Stilbenes and 2-Arylbenzo[b]furans” (J Med Chem, 2017).
Active and inactive are the calls of the source. The calls are words filed in the database; no cut-off is given here.

Columns and labels:
Cortical neurone [1] = assay: (§1) Neuroprotective activity against fibril amyloid beta (25 to 35)-induced cell death in Sprague-Dawley rat 5 days old neonatal primary cortical neuron assessed as inhibition of fibril amyloid beta (25 to 35)-induced decrease in tau protein level at 50 uM pretreated for 2 hrs followed by 10 uM fibril amyloid beta (25 to 35) addition measured after 48 hrs by fluorescein isothiocyanate dye-based immunocytochemistry analysis; assay type: functional
Summary of the method: (§2)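 Cortical neurons at DIV5 (fibrillar Aβ25–35 10 μM, 48 h) or DIV10 (glutamate 30 μM, 24 h), after 2 h with 50 μM compound. Fixed in 4% paraformaldehyde, permeabilized with Triton X-100, blocked with donkey serum. Stained with anti-MAP2 and anti-tau (1:100, overnight at 4 °C), then FITC and RRX secondaries. Integrated density relative to vehicle. Mean ± SEM, n=3.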

[2] = Anti-inflammatory activity in Sprague-Dawley rat primary mixed glial cells assessed as inhibition of LPS-induced NO production at 50 uM pretreated for 2 hrs followed by LPS addition measured after 48 hrs by Griess assay (reference value: 100%); assay type: functional, Primary glial cell; parameters: scale not given: the % may be the effect or the level left
[3] = Antioxidant activity assessed as ABTS radical cation scavenging activity by measuring trolox equivalents by spectrophotometric analysis; assay type: functional
[4] = Anti-inflammatory activity in Sprague-Dawley rat primary mixed glial cells assessed as inhibition of LPS-induced NO production pretreated for 2 hrs followed by LPS addition measured after 48 hrs by Griess assay; assay type: functional, cell-based; conditions: Glial cell
Summary of the method: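 Mixed cortical glia kept 3 days in DMEM/F12 with 10% FBS, medium changed, 4 more days, then 9 days in Neurobasal/B27 (16 days total). Cultures activated 2 days after medium refresh with 100 ng/mL LPS for 48 h, with compound at maximum nontoxic concentration. Medium nitrite read by Griess reagent at 540 nm against NaNO2 standard. Mean ± SD, three independent experiments.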

Cortical neurone [5] = assay: as §1, with “MAP2” for “tau protein”; assay type: functional; summary of the method: as §2
Cortical neurone [6] = assay: (§3) Neuroprotective activity against glutamate-induced cell death in Sprague-Dawley rat 10 days old neonatal primary cortical neurons assessed as increase in cell viability pretreated for 2 hrs followed by 30 uM glutamate addition measured after 24 hrs by MTT assay; assay type: functional, cell-based
Summary of the method: (§4)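 Cortical neurons pretreated 2 h with vehicle (0.1% DMSO) or compound at maximum nontoxic concentration. Then exposed at DIV5 to fibrillar Aβ25–35 (10 μM, 48 h) or at DIV10 to glutamate (30 μM, 24 h). MTT 0.5 mg/mL for 1 h, formazan dissolved in DMSO, OD read at 600 nm. Mean ± SD of three independent experiments.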

Cortical neurone [7] = assay: as §3, with “fibril amyloid beta (25 to 35)-induced” for “glutamate-induced”, “5” for “10”, “10” for “30”, “fibril amyloid beta (25 to 35)” for “glutamate”, “48” for “24”; assay type: functional, cell-based; summary of the method: as §4
Cortical neurone [8] = assay: Neuroprotective activity against fibril amyloid beta (25 to 35)-induced cell death in Sprague-Dawley rat 5 days old neonatal primary cortical neuron assessed as increase in cell viability at 50 uM pretreated for 2 hrs followed by 10 uM fibril amyloid beta (25 to 35) addition measured after 48 hrs by calcein AM dye-based confocal laser scanning microscopic analysis; assay type: functional
Summary of the method: (§5)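 Rat pup cortical neurons in Neurobasal/B27, given 5 μM cytosine arabinoside for 1 day. Used at DIV5 for Aβ25–35 fibrils (aged 1 week at 37 °C; 10 μM, 48 h) or DIV10 for glutamate (30 μM, 24 h), after 2 h with 50 μM compound or 0.1% DMSO. Cells loaded with 1 μM calcein AM and ethidium homodimer-1 for 30 min at room temperature, imaged by confocal microscopy. Live-cell count and integrated density expressed relative to vehicle. Mean ± SEM, n=3.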

Cortical neurone [9] = assay: Neuroprotective activity against fibril amyloid beta (25 to 35)-induced cell death in Sprague-Dawley rat 5 day old neonatal primary cortical neurons assessed as cell death at maximum non toxic concentration pretreated for 2 hrs followed by 10 uM fibril amyloid beta (25 to 35) addition measured after 48 hrs by MTT assay (reference value: 39.20 +/- 0.88%); assay type: functional
Summary of the method: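 Rat cortical neurons from pups, papain-dissociated, cytosine arabinoside (5 μM, 1 day) to remove non-neuronal cells, used at DIV5. Vehicle 0.1% DMSO or compound pretreatment before fAβ25–35 (aged 1 week at 37 °C). Viability by MTT reduction: 0.5 mg/mL for 1 h, formazan dissolved in DMSO, OD600. Mean ± SD of three independent experiments.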

Cortical neurone [10] = assay: as §3, with “as” for “as increase in”, “death at maximum non toxic concentration” for “viability”, “assay (reference value: 41.22 +/- 3.40%)” for “assay”; assay type: functional
Cortical neurone [11] = assay: Neuroprotective activity against glutamate-induced cell death in Sprague-Dawley rat 10 days old neonatal primary cortical neuron assessed as increase in cell viability at 50 uM pretreated for 2 hrs followed by 30 uM glutamate addition measured after 24 hrs by calcein AM dye-based confocal laser scanning microscopic analysis; assay type: functional; summary of the method: as §5
Cortical neurone [12] = assay: (§6) Neuroprotective activity against glutamate-induced cell death in Sprague-Dawley rat 10 days old neonatal primary cortical neuron assessed as inhibition of glutamate-induced decrease in tau level at 50 uM pretreated for 2 hrs followed by 30 uM glutamate addition measured after 24 hrs by fluorescein isothiocyanate dye-based immunocytochemistry analysis; assay type: functional; summary of the method: as §2
Mus musculus [13] = assay: Antialzheimer activity in APPswe/PSEN1dE9 double transgenic C57BL/6J mouse model of Alzheimer's disease assessed as decrease in number of unshredded nestlets at 30 mg/kg/day administered via oral gavage over 60 days by nesting test
Cytochrome P450 3A4 = Cytochrome P450 3A4 (Homo sapiens, UniProt P08684); assay: Inhibition of CYP3A4 in human liver microsomes; assay type: ADME
Sequence of Cytochrome P450 3A4 (P08684 whole entry): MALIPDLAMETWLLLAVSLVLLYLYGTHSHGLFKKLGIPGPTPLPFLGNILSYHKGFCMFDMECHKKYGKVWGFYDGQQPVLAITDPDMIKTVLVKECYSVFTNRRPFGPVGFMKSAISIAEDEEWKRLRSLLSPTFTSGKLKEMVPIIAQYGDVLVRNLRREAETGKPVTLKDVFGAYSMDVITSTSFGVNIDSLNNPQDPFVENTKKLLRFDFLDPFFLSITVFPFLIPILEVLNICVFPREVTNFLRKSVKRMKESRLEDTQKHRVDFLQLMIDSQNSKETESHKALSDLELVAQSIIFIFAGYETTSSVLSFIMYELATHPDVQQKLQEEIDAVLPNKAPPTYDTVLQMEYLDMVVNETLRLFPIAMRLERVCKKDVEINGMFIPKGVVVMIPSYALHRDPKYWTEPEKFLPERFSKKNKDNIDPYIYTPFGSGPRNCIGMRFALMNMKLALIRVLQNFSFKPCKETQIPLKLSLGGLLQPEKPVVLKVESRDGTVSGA

Mus musculus [14] = assay: Antialzheimer activity in APPswe/PSEN1dE9 double transgenic C57BL/6J mouse model of Alzheimer's disease assessed as increase in nesting score at 30 mg/kg/day administered via oral gavage over 60 days by nesting test; assay type: functional, organism-based
Summary of the method: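 Female APP/PS1 C57BL/6J mice, 5 months old, given compound by oral gavage at 30 mg/kg/day for 60 days. Wild-type siblings received vehicle. Two nestlets (about 5 g) placed in the cage 1 h before the dark cycle. Nest score and unshredded nestlet weight recorded. Mean ± SD per group.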

Cortical neurone [15] = assay: as §6, with “MAP2” for “tau”; assay type: functional; summary of the method: as §2

Compound	inhibition (Cortical neurone [1])	Activity [2] [%]	Activity [3] [mMequiv]	EC50 [4] [µM]	inhibition (Cortical neurone [5])	EC50 (Cortical neurone [6]) [µM]	EC50 (Cortical neurone [7]) [µM]	Activity (Cortical neurone [8])	Activity (Cortical neurone [9]) [%]	Activity (Cortical neurone [10]) [%]	Activity (Cortical neurone [11])	inhibition (Cortical neurone [12])	Activity (Mus musculus [13])	IC50 (Cytochrome P450 3A4) [µM]	Activity (Mus musculus [14])	inhibition (Cortical neurone [15])
Oc1ccc(-c2cc3c(Br)ccc(O)c3o2)cc1O	inactive	61.64	0.12	> 100	Active	> 0.5	26.7	Active	4.11	40.83						
CCOC(=O)/C=C/c1ccc(/C=C/c2cc(O)c(O)c(O)c2)cc1	inactive	72.93	0.14	99.2		> 50	40.9	Active	19.23	28.05	Active	Active	inactive	36.2	inactive	Active
CCOC(=O)/C=C/c1cc(O)c(O)cc1-c1cc2ccccc2o1	inactive	49.61	0.01	> 100		46.1	> 50	Active	25.45	21	Active	Active	Active	11.2	Active	Active
Oc1ccc(-c2cc3cc(Br)cc(O)c3o2)cc1O	inactive	86.85	0.06	> 100	Active	> 50	36.5	Active	16.95	31.45				23.5		
CCOC(=O)/C=C/c1cc(O)c2oc(-c3cc(O)c(O)c(O)c3)cc2c1	inactive	40.35	0.94	56.6		33	53	Active	21.18	24.48	Active	Active	Active	21.7	Active	Active
